{
  "source": "ChEMBL document CHEMBL1649148",
  "about": "“Steady-state pharmacokinetics of abacavir in plasma and intracellular carbovir triphosphate following administration of abacavir at 600 milligrams once daily and 300 milligrams twice daily in human immunodeficiency virus-infected subjects” (Antimicrob Agents Chemother, 2009)",
  "assay_type_in_all_cases": "ADME, organism-based",
  "key": {"[1]": {"system": "Homo sapiens", "experiment": "(§1) Drug level at the end of dosing interval in HIV infected patient at 600 mg QD by HPLC/MS/MS analysis", "conditions": "in vivo", "how_it_was_run": "(§2)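 Plasma abacavir at steady state in HIV-1-infected adults dosed orally 600 mg QD or 300 mg BID under fasting, serial samples predose to 24 h (plus 1 h) on days 1 and 11; validated HPLC-MS/MS, calibration 2.5–2,500 ng/ml; noncompartmental parameters from actual times, BID AUC0-24 taken as 2 × AUC0-τ.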"}, "[2]": {"experiment": "(§3) AUC (0 to 24 hrs) in HIV infected patient at 600 mg QD by HPLC/MS/MS analysis", "parameters": "dose 600 mg, time < 24 hr", "conditions": "human, plasma", "how_it_was_run": "as §2"}, "[3]": {"system": "Homo sapiens", "experiment": "(§4) Drug level at the end of dosing interval in HIV infected patient at 300 mg BID by HPLC/MS/MS analysis", "conditions": "in vivo", "how_it_was_run": "as §2"}, "[4]": {"species_on_record": "Homo sapiens", "experiment": "Ratio of AUC in HIV infected patient assessed as carbovir-triphosphate level per million cells to AUC in HIV infected patient at 600 mg QD by HPLC/MS/MS analysis", "conditions": "in vivo", "how_it_was_run": "(§5)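 Per-subject ratio of intracellular CBV-TP AUC0-24 (PBMC, fmol/million cells, LC-MS/MS) to plasma abacavir AUC0-24 (HPLC-MS/MS), both by noncompartmental analysis from serial samples over 24 h on days 1 and 11 of oral 600 mg QD or 300 mg BID dosing in fasted HIV-1-infected adults.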"}, "[5]": {"species_on_record": "Homo sapiens", "experiment": "Ratio of AUC in HIV infected patient assessed as assessed as carbovir-triphosphate level per million cells to AUC in HIV infected patient at 300 mg BID by HPLC/MS/MS analysis", "conditions": "in vivo", "how_it_was_run": "as §5"}, "[6]": {"experiment": "Cmax in HIV infected patient at 300 mg BID by HPLC/MS/MS analysis", "parameters": "dose 300 mg", "conditions": "human, in vivo", "how_it_was_run": "as §2"}, "[7]": {"system": "Homo sapiens", "experiment": "as §4", "conditions": "in vivo", "how_it_was_run": "as §2", "remark": "listed apart in the source"}, "[8]": {"experiment": "as §3", "parameters": "time < 24 hr, dose 600 mg", "conditions": "male, human, plasma", "how_it_was_run": "as §2"}, "[9]": {"experiment": "Cmax in HIV infected patient at 600 mg QD by HPLC/MS/MS analysis", "parameters": "dose 600 mg", "conditions": "human, in vivo", "how_it_was_run": "as §2"}, "[10]": {"system": "Homo sapiens", "experiment": "as §1", "conditions": "in vivo", "how_it_was_run": "as §2", "remark": "listed apart in the source"}, "[11]": {"experiment": "AUC (0 to 24 hrs) in HIV infected patient at 300 mg BID by HPLC/MS/MS analysis", "parameters": "time < 24 hr, dose 300 mg", "conditions": "human, plasma", "how_it_was_run": "as §2"}, "[12]": {"system": "Homo sapiens", "experiment": "as §4", "conditions": "in vivo", "how_it_was_run": "as §2", "remark": "listed apart in the source"}, "[13]": {"system": "Homo sapiens", "experiment": "as §1", "conditions": "in vivo", "how_it_was_run": "as §2", "remark": "listed apart in the source"}, "[14]": {"species_on_record": "Homo sapiens", "experiment": "Ratio of AUC in HIV infected male patient assessed as assessed as carbovir-triphosphate level per million cells to AUC in HIV infected male patient at 300 mg BID by HPLC/MS/MS analysis", "conditions": "in vivo", "how_it_was_run": "as §5"}, "[15]": {"species_on_record": "Homo sapiens", "experiment": "Ratio of AUC in HIV infected female patient assessed as assessed as carbovir-triphosphate level per million cells to AUC in HIV infected female patient at 300 mg BID by HPLC/MS/MS analysis", "conditions": "in vivo", "how_it_was_run": "as §5"}, "[16]": {"species_on_record": "Homo sapiens", "experiment": "Ratio of AUC in HIV infected female patient assessed as carbovir-triphosphate level per million cells to AUC in HIV infected female patient at 600 mg QD by HPLC/MS/MS analysis", "conditions": "in vivo", "how_it_was_run": "as §5"}, "[17]": {"species_on_record": "Homo sapiens", "experiment": "Ratio of AUC in HIV infected male patient assessed as carbovir-triphosphate level per million cells to AUC in HIV infected male patient at 600 mg QD by HPLC/MS/MS analysis", "conditions": "in vivo", "how_it_was_run": "as §5"}, "[18]": {"species_on_record": "Homo sapiens", "experiment": "(§6) Cmax in HIV infected patient assessed as carbovir-triphosphate level per million cells at 600 mg QD by HPLC/MS/MS analysis", "parameters": "dose 600 mg", "conditions": "in vivo", "how_it_was_run": "(§7)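 Steady-state crossover in HIV-1-infected adults, oral abacavir 600 mg QD or 300 mg BID, fasted ≥10 h before and 2 h after dosing; blood drawn predose and 2–24 h postdose on days 1 and 11. PBMC isolated, counted in duplicate, lysed in ice-cold 70% methanol; CBV-TP measured by LC-MS/MS after anion exchange and alkaline phosphatase hydrolysis, converted to fmol/million cells; noncompartmental analysis.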"}, "[19]": {"species_on_record": "Homo sapiens", "experiment": "(§8) AUC (0 to 24 hrs) in HIV infected patient assessed as carbovir-triphosphate level per million cells at 600 mg QD by HPLC/MS/MS analysis", "parameters": "dose 600 mg, time < 24 hr", "conditions": "in vivo", "how_it_was_run": "as §7"}, "[20]": {"species_on_record": "Homo sapiens", "experiment": "(§9) AUC (0 to 24 hrs) in HIV infected patient assessed as carbovir-triphosphate level per million cells at 300 mg BID by HPLC/MS/MS analysis", "parameters": "time < 24 hr, dose 300 mg", "conditions": "in vivo", "how_it_was_run": "as §7"}, "[21]": {"species_on_record": "Homo sapiens", "experiment": "(§10) Cmax in HIV infected patient assessed as carbovir-triphosphate level per million cells at 300 mg BID by HPLC/MS/MS analysis", "parameters": "dose 300 mg", "conditions": "in vivo", "how_it_was_run": "as §7"}, "[22]": {"species_on_record": "Homo sapiens", "experiment": "as §9", "parameters": "dose 300 mg, time < 24 hr", "conditions": "in vivo", "how_it_was_run": "as §7"}, "[23]": {"species_on_record": "Homo sapiens", "experiment": "as §10", "parameters": "dose 300 mg", "conditions": "in vivo", "how_it_was_run": "as §7", "remark": "listed apart in the source"}, "[24]": {"system": "Homo sapiens", "experiment": "(§11) Drug level at end of dosing interval in HIV infected patient assessed as carbovir-triphosphate level per million cells at 300 mg BID by HPLC/MS/MS analysis", "conditions": "in vivo", "how_it_was_run": "as §7"}, "[25]": {"species_on_record": "Homo sapiens", "experiment": "AUC (0 to 24 hrs) in HIV infected male patient assessed as carbovir-triphosphate level per million cells at 600 mg QD by HPLC/MS/MS analysis", "parameters": "dose 600 mg, time < 24 hr", "conditions": "in vivo", "how_it_was_run": "as §7"}, "[26]": {"species_on_record": "Homo sapiens", "experiment": "as §6", "parameters": "dose 600 mg", "conditions": "in vivo", "how_it_was_run": "as §7", "remark": "listed apart in the source"}, "[27]": {"species_on_record": "Homo sapiens", "experiment": "AUC (0 to 24 hrs) in HIV infected female patient assessed as carbovir-triphosphate level per million cells at 300 mg BID by HPLC/MS/MS analysis", "parameters": "dose 300 mg, time < 24 hr", "conditions": "in vivo"}, "[28]": {"species_on_record": "Homo sapiens", "experiment": "as §10", "parameters": "dose 300 mg", "conditions": "in vivo", "how_it_was_run": "as §7", "remark": "listed apart in the source"}, "[29]": {"system": "Homo sapiens", "experiment": "as §11", "conditions": "in vivo", "how_it_was_run": "as §7", "remark": "listed apart in the source"}, "[30]": {"species_on_record": "Homo sapiens", "experiment": "as §8", "parameters": "dose 600 mg, time < 24 hr", "conditions": "in vivo", "how_it_was_run": "as §7", "remark": "listed apart in the source"}, "[31]": {"species_on_record": "Homo sapiens", "experiment": "as §6", "parameters": "dose 600 mg", "conditions": "in vivo", "how_it_was_run": "as §7", "remark": "listed apart in the source"}},
  "data": [
    {"smiles": "Nc1nc(NC2CC2)c2ncn([C@H]3C=C[C@@H](CO)C3)c2n1", "note": "[ABACAVIR]", "values": [
      {"measurement": "Ct", "setting": "[1]", "result": 0.009, "unit": "µg/mL"},
      {"measurement": "AUC at 24 h", "setting": "[2]; female", "result": 11700, "unit": "ng·h/mL"},
      {"measurement": "AUC at 24 h", "setting": "[2]", "result": 8520, "unit": "ng·h/mL"},
      {"measurement": "Ct", "setting": "[3]", "result": 0.018, "unit": "µg/mL"},
      {"measurement": "Ratio AUC", "setting": "[4]", "result": 123},
      {"measurement": "Ratio AUC", "setting": "[5]", "result": 103},
      {"measurement": "Cmax", "setting": "[6]", "result": 1840, "unit": "ng/mL"},
      {"measurement": "Cmax", "setting": "[6]; male", "result": 1590, "unit": "ng/mL"},
      {"measurement": "Ct", "setting": "[7]", "result": 0.015, "unit": "µg/mL"},
      {"measurement": "AUC at 24 h", "setting": "[8]", "result": 7260, "unit": "ng·h/mL"},
      {"measurement": "Cmax", "setting": "[9]; female", "result": 4830, "unit": "ng/mL"},
      {"measurement": "Cmax", "setting": "[9]", "result": 3850, "unit": "ng/mL"},
      {"measurement": "Cmax", "setting": "[9]; male", "result": 3430, "unit": "ng/mL"},
      {"measurement": "Ct", "setting": "[10]", "result": 0.008, "unit": "µg/mL"},
      {"measurement": "AUC at 24 h", "setting": "[11]; female", "result": 10900, "unit": "ng·h/mL"},
      {"measurement": "AUC at 24 h", "setting": "[11]", "result": 7900, "unit": "ng·h/mL"},
      {"measurement": "AUC at 24 h", "setting": "[11]; male", "result": 6740, "unit": "ng·h/mL"},
      {"measurement": "Ct", "setting": "[12]", "result": 0.026, "unit": "µg/mL"},
      {"measurement": "Ct", "setting": "[13]", "result": 0.009, "unit": "µg/mL"},
      {"measurement": "Ratio AUC", "setting": "[14]", "result": 102},
      {"measurement": "Ratio AUC", "setting": "[15]", "result": 105},
      {"measurement": "Ratio AUC", "setting": "[16]", "result": 158},
      {"measurement": "Ratio AUC", "setting": "[17]", "result": 109}
    ]},
    {"smiles": "Nc1nc(=O)c2ncn([C@H]3C=C[C@@H](COP(=O)(O)OP(=O)(O)OP(=O)(O)O)C3)c2[nH]1", "note": "[CARBOVIR 5'-TRIPHOSPHATE, (-)-]", "values": [
      {"measurement": "Cmax", "setting": "[18]", "result": 114, "unit": "fmol/10^6 cells"},
      {"measurement": "AUC", "setting": "[19]", "result": 1051, "unit": "h·fmol/million cells"},
      {"measurement": "AUC", "setting": "[20]", "result": 814, "unit": "h·fmol/million cells"},
      {"measurement": "Cmax", "setting": "[21]", "result": 58.5, "unit": "fmol/10^6 cells"},
      {"measurement": "AUC", "setting": "[22]", "result": 688, "unit": "h·fmol/million cells"},
      {"measurement": "Cmax", "setting": "[23]", "result": 49.3, "unit": "fmol/10^6 cells"},
      {"measurement": "Ct", "setting": "[24]", "result": 18.7, "unit": "fmol/10^6 cells"},
      {"measurement": "AUC", "setting": "[25]", "result": 792, "unit": "h·fmol/million cells"},
      {"measurement": "Cmax", "setting": "[26]", "result": 86.5, "unit": "fmol/10^6 cells"},
      {"measurement": "AUC", "setting": "[27]", "result": 1138, "unit": "h·fmol/million cells"},
      {"measurement": "Cmax", "setting": "[28]", "result": 82.5, "unit": "fmol/10^6 cells"},
      {"measurement": "Ct", "setting": "[29]", "result": 37.2, "unit": "fmol/10^6 cells"},
      {"measurement": "AUC", "setting": "[30]", "result": 1851, "unit": "h·fmol/million cells"},
      {"measurement": "Cmax", "setting": "[31]", "result": 198, "unit": "fmol/10^6 cells"},
      {"measurement": "AUC", "setting": "[17]", "result": 1051, "unit": "fmol·h"}
    ]}
  ]
}
